pIC50, pKi: −log10 of the molar value. Calls of active or inactive are those of the source. The calls are words filed in the database; no cut-off is given here.
Experiments:
[1] = Inhibition of Aspergillus oryzae beta-galactosidase using 2-chloro-4-nitrophenyl b-dgalactopyranoside substrate
[2] = target: T1, Beta-galactosidase (Bos taurus, UniProt Q58D55); test: Inhibition of bovine liver beta-galactosidase using 4-nitrophenyl-beta-D-galactopyranoside substrate measured over 240 mins at 10 mins intervals by UV/Vis spectroscopy
T1 sequence (Q58D55 whole entry): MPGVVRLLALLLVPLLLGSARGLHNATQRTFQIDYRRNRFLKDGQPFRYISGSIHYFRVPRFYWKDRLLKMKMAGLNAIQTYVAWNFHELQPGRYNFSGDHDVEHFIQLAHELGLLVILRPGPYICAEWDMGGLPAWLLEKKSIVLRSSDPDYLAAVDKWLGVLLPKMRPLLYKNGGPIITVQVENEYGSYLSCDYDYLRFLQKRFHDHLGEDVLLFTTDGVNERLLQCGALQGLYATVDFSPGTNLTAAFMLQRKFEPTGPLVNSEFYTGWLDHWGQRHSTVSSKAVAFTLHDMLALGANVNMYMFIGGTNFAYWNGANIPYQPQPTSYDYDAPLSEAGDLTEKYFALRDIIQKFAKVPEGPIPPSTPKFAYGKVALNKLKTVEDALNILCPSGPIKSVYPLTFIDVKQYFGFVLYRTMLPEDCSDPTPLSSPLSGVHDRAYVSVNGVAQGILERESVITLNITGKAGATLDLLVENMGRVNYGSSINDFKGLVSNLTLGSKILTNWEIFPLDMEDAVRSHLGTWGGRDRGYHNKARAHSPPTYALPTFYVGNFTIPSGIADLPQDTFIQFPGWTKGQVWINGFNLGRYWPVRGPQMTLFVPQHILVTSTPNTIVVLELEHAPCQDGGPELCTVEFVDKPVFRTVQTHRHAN
Outline: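 Bovine liver enzyme in 5 mM HEPES pH 7.50; 4-nitrophenyl-β-D-galactopyranoside mixed with 11 inhibitor dilutions (stocks 0.005–200 μM), equilibrated 30 °C 30 min, then enzyme added. Absorbance at 405 nm followed 240 min; final reads converted to percent inhibition against buffer control, plotted versus log inhibitor concentration; duplicates.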

[3] = target: T1, Beta-galactosidase; test: Inhibition of bovine liver beta-galactosidase pre-incubated for 30 mins with 4-nitrophenyl-beta-D-galactopyranoside substrate before enzyme addition measured over 45 mins at 27 secs intervals by UV/Vis based spectroscopy
Outline: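 Bovine liver enzyme (stock aliquot thawed, diluted in 5 mM HEPES, kept on ice). Varied 4-nitrophenyl-β-D-galactopyranoside with fixed inhibitor, pH 7.50 HEPES, equilibrated 30 °C 30 min before enzyme; 405 nm read for 45 min. Initial rates via ε 13,300 M−1 cm−1, fitted Michaelis-Menten at ≥2 inhibitor levels; competitive Ki from K′m = Km(1+[I]/Ki); duplicates, Lineweaver-Burk check.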

[4] = system: Aspergillus oryzae; test: Inhibition of Aspergillus oryzae beta-galactosidase using 2-chloro-4-nitrophenyl b-dgalactopyranoside substrate by Eddie-Hofstee plot
[5] = system: Aspergillus oryzae; test: Inhibition of Aspergillus oryzae beta-galactosidase using 2-chloro-4-nitrophenyl b-dgalactopyranoside substrate by Lineweaver-Burk plot
[6] = target: T2, Beta-galactosidase (Bos taurus) (UniProt Q58D55); test: Competitive inhibition of bovine liver beta-galactosidase using 4-nitrophenyl-beta-D-galactopyranoside substrate measured over 240 mins at 10 mins intervals by UV/Vis spectroscopy based Eddie-Hofstee plot
T2 sequence (whole entry): T1 sequence (Q58D55 whole entry)

[7] = Inhibition of Aspergillus oryzae beta-galactosidase using 2-chloro-4-nitrophenyl b-dgalactopyranoside substrate relative to control
[8] = target: T2, Beta-galactosidase (Bos taurus); test: Competitive inhibition of bovine liver beta-galactosidase using 4-nitrophenyl-beta-D-galactopyranoside substrate measured over 240 mins at 10 mins intervals by UV/Vis spectroscopy based Lineweaver-Burk plot

Row | SMILES | pKi [1] | pIC50 [2] | pKi [3] | inhibition activity (qualitative) [4] | inhibition activity [5] | competitive inhibition (qualitative call) [6] | pIC50 [7] | Inhibition mode (qualitative, Lineweaver-Burk) [8]
1 | CO[C@@H]1[C@H](O)[C@@H](O)C(NCc2ccc(C)cc2)=N[C@@H]1CO | 5.85 | 5.04 | 6.08 | Active | Active | Active | 4.39 | Active
2 | CCCCCCCCCCCNC1=N[C@H](CO)[C@H](O)[C@H](O)[C@H]1O | 7.32 | 7.37 | 9.62 | Active | Active | Active | 7.47 | Active
3 | Cc1cccc(C/N=C2\N[C@H](CO)[C@H](O)[C@H](O)[C@H]2O)c1 | 7.53 | 7.79 | 9.96 | Active | Active | Active | 6.88 | Active
4 | OC[C@H]1N/C(=N\Cc2cccc(F)c2)[C@H](O)[C@@H](O)[C@H]1O | 7.69 | 8.03 | 9.89 | Active | Active | Active | 6.94 | Active
5 | CCC/N=C1\N[C@H](CO)[C@H](O)[C@H](O)[C@H]1O | 6.83 | 5.99 | 9.49 | Active | Active | Active | 6.65 | Active
6 | COc1ccc(C/N=C2\N[C@H](CO)[C@H](O)[C@H](O)[C@H]2O)cc1 | 7.77 | 7.58 | 9.92 | Active | Active | Active | 6.82 | Active
7 | Cc1ccc(CNC2=N[C@H](CO)[C@H](O)[C@H](O)C2)cc1 | 5.62 | 6.07 | 9.22 | Active | Active | Active | 4.48 | Active
8 | OC[C@H]1N/C(=N\CCCc2ccccc2)[C@H](O)[C@@H](O)[C@H]1O | 8.07 | 7.38 | 10.22 | Active | Active | Active | 7.44 | Active
9 | OC[C@H]1N/C(=N\Cc2ccccc2F)[C@H](O)[C@@H](O)[C@H]1O | 7.79 | 7.37 | 9.64 | Active | Active | Active | 6.93 | Active
10 | OC[C@H]1N/C(=N\Cc2ccc(C(F)(F)F)cc2)[C@H](O)[C@@H](O)[C@H]1O | 7.80 | 7.82 | 9.80 | Active | Active | Active | 6.91 | Active
11 | O=C1N[C@H](CO)[C@H](O)[C@H](O)[C@H]1O | 6.21 | 5.06 | 5.57 | Active | Active | Active | < 4.30 | Active
12 | OC[C@H]1N/C(=N\CC2CCCCC2)[C@H](O)[C@@H](O)[C@H]1O | 7.95 | 7.94 | 10.10 | Active | Active | Active | 7.66 | Active
13 | CCCCC(CC)CNC1=N[C@H](CO)[C@H](O)[C@H](O)[C@H]1O (some centres undefined) | 8.11 | 7.67 | 9.74 | Active | Active | Active | 7.44 | Active
14 | OC[C@H]1N/C(=N\Cc2ccc(F)cc2)[C@H](O)[C@@H](O)[C@H]1O | 8.00 | 8.04 | 9.72 | Active | Active | Active | 6.48 | Active
15 | OC[C@H]1N/C(=N\CC2CC2)[C@H](O)[C@@H](O)[C@H]1O | 8.02 | < 5.85 | 9.41 | Active | Active | Active | 7.44 | Active
16 | OC[C@H]1N/C(=N\C2CC2)[C@H](O)[C@@H](O)[C@H]1O | 7.50 | < 6.00 | 9.49 | Active | Active | Active | 6.43 | Active
17 | Cc1ccc(C/N=C2\N[C@H](CO)[C@H](O)[C@H](O)[C@H]2O)cc1 | 8.10 | 7.24 | 10.15 | Active | Active | Active | 7.44 | Active
18 | OC[C@H]1N/C(=N\C2CCCCC2)[C@H](O)[C@@H](O)[C@H]1O | 6.22 | < 6.00 | 8.63 | Active | Active | Active | 5.31 | Active

Reference: ChEMBL document CHEMBL4043205, “Picomolar inhibition of β-galactosidase (bovine liver) attributed to loop closure” (Bioorg Med Chem, 2017)
